Measurements reported in ChEMBL document CHEMBL1134563, “Synthesis, mechanism of action, and antiviral activity of a new series of covalent mechanism-based inhibitors of S-adenosyl-L-homocysteine hydrolase” (J Med Chem, 2001).
In brackets after ≈: the same amount, converted by molar mass.

Tests used:
HeLa [1] = assay: Effective concentration required to inhibit vesicular stomatitis virus (VSV)-induced cytopathicity by 50% in HeLa cell lines; type: functional, cell-based; details: Homo sapiens
Vero [2] = assay: Effective concentration required to inhibit reovirus-induced cytopathicity by 50% in Vero cell lines; type: functional, cell-based; details: Chlorocebus sabaeus
Vero [3] = assay: Effective concentration required to inhibit respiratory synaptial (RSV) virus-induced cytopathicity by 50% in Vero cell lines; type: functional, cell-based; details: Chlorocebus sabaeus
Vero [4] = assay: Effective concentration required to inhibit Punta Toro virus-induced cytopathicity by 50% in Vero cell lines; type: functional, cell-based; details: Chlorocebus sabaeus
Vero [5] = assay: Minimum inhibitory concentration required to elicit microscopically visible cell morphology in Vero cell lines; type: functional; details: Chlorocebus sabaeus
Vero [6] = assay: Effective concentration required to inhibit parainfluenza-3 virus-induced cytopathicity by 50% in Vero cell lines; type: functional, cell-based; details: Chlorocebus sabaeus
HeLa [7] = assay: Minimum inhibitory concentration required to elicit microscopically visible cell morphology in HeLa cell lines; type: functional; details: Homo sapiens
HeLa [8] = assay: Effective concentration required to inhibit respiratory synaptial (RSV) virus-induced cytopathicity by 50% in HeLa cell lines; type: functional, cell-based; details: Homo sapiens
HeLa [9] = assay: Effective concentration required to inhibit Coxsackie virus B4-induced cytopathicity by 50% in HeLa cell lines; type: functional, cell-based; details: Homo sapiens
Vero [10] = assay: Effective concentration required to inhibit Sindbis virus-induced cytopathicity by 50% in Vero cell lines; type: functional, cell-based; details: Chlorocebus sabaeus
HEL [11] = assay: Effective concentration required to inhibit Thymidine kinase deficient (TK-) Varicella-Zoster virus-induced cytopathicity by 50% in YS/R strain HEL cell lines; type: functional, cell-based; details: Homo sapiens
Adenosylhomocysteinase [12] = molecular target: T1, Adenosylhomocysteinase (Homo sapiens, UniProt P23526)
Target sequence in this assay (P23526 2-432 limits assumed): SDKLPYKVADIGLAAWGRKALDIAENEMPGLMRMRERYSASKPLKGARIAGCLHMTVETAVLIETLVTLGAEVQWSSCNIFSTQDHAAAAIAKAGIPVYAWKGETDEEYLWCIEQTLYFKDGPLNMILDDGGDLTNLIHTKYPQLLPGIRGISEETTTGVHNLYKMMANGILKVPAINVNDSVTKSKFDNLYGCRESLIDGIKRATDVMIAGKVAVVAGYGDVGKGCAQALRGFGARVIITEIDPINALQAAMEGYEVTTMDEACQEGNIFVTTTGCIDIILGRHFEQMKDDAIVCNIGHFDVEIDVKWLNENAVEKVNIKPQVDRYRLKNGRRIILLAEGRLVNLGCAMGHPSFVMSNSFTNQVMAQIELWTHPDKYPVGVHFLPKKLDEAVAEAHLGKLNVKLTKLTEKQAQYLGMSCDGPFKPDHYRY

Vero [13] = assay: Effective concentration required to inhibit Tacaribe virus-induced cytopathicity by 50% Vero cell lines; type: functional, cell-based; details: Chlorocebus sabaeus
HEL [14] = assay: Minimum inhibitory concentration required to elicit microscopically visible cell morphology in HEL cell lines; type: functional; details: Homo sapiens
HEL [15] = assay: Effective concentration required to inhibit Thymidine kinase deficient (TK-) Varicella-Zoster virus-induced cytopathicity by 50% in 07/01 strain HEL cell lines; type: functional, cell-based; details: Homo sapiens
[16] = half life of enzyme inactivation at 15 uM; type: functional
Method in brief: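 Recombinant human placental AdoHcy hydrolase was preincubated with inhibitor (5-40 µM range) in assay buffer at 37 °C. Residual activity was read at set times in the synthetic direction: [8-14C]-AdoHcy formation from 10 µM [8-14C]-Ado plus 5 mM D,L-Hcy, in 20 mM K phosphate pH 7.5, 1 mg/mL BSA, 1 mM EDTA, for 10 min at 37 °C. HCl stopped the reaction, and products were separated on Cellex P.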

E6SM [17] = assay: Effective concentration required to inhibit vesicular stomatitis virus(VSV) -induced cytopathicity by 50% in E6SM cell lines; type: functional, cell-based; details: Homo sapiens
Adenosylhomocysteinase [18] = molecular target: T1, Adenosylhomocysteinase; remark: listed apart in the source
Target sequence in this assay (P23526 2-432 limits assumed): as above

E6SM [19] = assay: Effective concentration required to inhibit Vaccinia virus-induced cytopathicity by 50% in E6SM cell lines; type: functional, cell-based; details: Homo sapiens
E6SM [20] = assay: Effective concentration required to inhibit Herpes simplex virus-1 (HSV-1) induced cytopathicity by 50% in E6SM cell lines; type: functional, cell-based; details: Homo sapiens
Adenosylhomocysteinase [21] = molecular target: T1, Adenosylhomocysteinase; remark: listed apart in the source
Target sequence in this assay (P23526 2-432 limits assumed): as above

Vero [22] = assay: Effective concentration required to inhibit Junin virus-induced cytopathicity by 50% in Vero cell lines; type: functional, cell-based; details: Chlorocebus sabaeus
HEL [23] = assay: Effective concentration required to inhibit thymidine kinase (TK+) Varicella-Zoster virus-induced cytopathicity by 50% in YS strain HEL cell lines; type: functional, cell-based; details: Homo sapiens
HEL [24] = assay: Effective concentration required to inhibit cytomegalo virus-induced cytopathicity by 50% in Davis-169 strain HEL cell lines; type: functional, cell-based; details: Homo sapiens
E6SM [25] = assay: Effective concentration required to inhibit Herpes simplex virus-2 (HSV-2) induced cytopathicity by 50% in E6SM cell lines; type: functional, cell-based; details: Homo sapiens
Vero [26] = assay: Effective concentration required to inhibit PuntaToro virus-induced cytopathicity by 50% in Vero cell lines; type: functional, cell-based; details: Chlorocebus sabaeus
Adenosylhomocysteinase [27] = molecular target: T1, Adenosylhomocysteinase; assay: Inhibition of purified recombinant human placental S-adenosyl-homocysteine hydrolase
Method in brief: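 Enzyme preincubated at 37 °C in assay buffer with inactivator (5-40 µM). Residual activity was read over time in the synthetic direction from the formation of [8-14C]-AdoHcy, using 10 µM [8-14C]-Ado, 5 mM D,L-Hcy, 20 mM potassium phosphate pH 7.5, 1 mg/mL BSA and 1 mM EDTA, 10 min at 37 °C. Reaction stopped with HCl; Ado/AdoHcy separated on Cellex P.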
Target sequence in this assay (P23526 whole entry): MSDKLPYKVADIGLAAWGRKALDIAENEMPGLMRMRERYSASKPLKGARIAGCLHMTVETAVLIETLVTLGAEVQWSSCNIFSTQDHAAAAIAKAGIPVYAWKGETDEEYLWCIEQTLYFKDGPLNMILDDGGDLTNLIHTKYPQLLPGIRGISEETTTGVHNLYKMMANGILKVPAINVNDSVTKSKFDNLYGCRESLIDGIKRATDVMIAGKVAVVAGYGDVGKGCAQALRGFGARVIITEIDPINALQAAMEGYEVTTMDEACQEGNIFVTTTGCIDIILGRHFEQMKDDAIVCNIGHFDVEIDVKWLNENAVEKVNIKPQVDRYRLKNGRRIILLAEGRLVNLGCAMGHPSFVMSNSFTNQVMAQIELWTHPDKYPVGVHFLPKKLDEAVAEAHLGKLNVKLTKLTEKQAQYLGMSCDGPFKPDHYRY

E6SM [28] = assay: Minimum inhibitory concentration required to elicit microscopically visible cell morphology in E6SM cell lines; type: functional; details: Homo sapiens
HEL [29] = assay: Effective concentration required to inhibit cytomegalo virus-induced cytopathicity by 50% in AD-169 strain HEL cell lines; type: functional, cell-based; details: Homo sapiens
HeLa [30] = assay: Effective concentration required to inhibit respiratory synaptial(RSV) virus-induced cytopathicity by 50% in HeLa cell lines; type: functional, cell-based; details: Homo sapiens
HEL [31] = assay: Effective concentration required to inhibit thymidine kinase (TK+) Varicella-Zoster virus-induced cytopathicity by 50% in OKA strain HEL cell lines; type: functional, cell-based; details: Homo sapiens
E6SM [32] = assay: Effective concentration required to inhibit Herpes simplex virus-1(HSV-1) / […] kinase deficient (TK-)B2006 / VMW1837 induced cytopathicity by 50% in E6SM cell lines; type: functional, cell-based; details: Homo sapiens
HEL [33] = assay: Effective concentration required to inhibit cytomegalo virus(CMV) -induced cytopathicity by 50% in AD-169 strain HEL cell lines; type: functional, cell-based; details: Homo sapiens

SMILES | EC50 (HeLa [1]) | EC50 (Vero [2]) | EC50 (Vero [3]) | EC50 (Vero [6]) | MIC (HeLa [7]) | EC50 (HeLa [9]) | EC50 (HEL [11]) | MIC (HEL [14]) | EC50 (HEL [15]) | EC50 (E6SM [17]) | EC50 (E6SM [19]) | EC50 (E6SM [20]) | EC50 (HEL [23]) | EC50 (HEL [24]) | EC50 (E6SM [25]) | EC50 (Vero [26]) | MIC (E6SM [28]) | EC50 (HeLa [30]) | EC50 (HEL [31]) | EC50 (E6SM [32]) | other results
Nc1ncnc2c1ncn2C[C@H](O)CO [(S)-DHPA] | 230 µM | 45 µM | > 2000 µM | 230 µM | > 2000 µM | 230 µM | – | – | – | – | – | – | – | – | – | – | – | – | – | – | EC50 (Vero [4]): > 2000 µM; MIC (Vero [5]): > 2000 µM; EC50 (HeLa [8]): 2000 µM
C=C=CSC[C@H]1OC(n2cnc3c(N)ncnc32)[C@H](O)[C@@H]1O (stereo partly drawn) | > 250 µM | > 380 µM | > 250 µM | > 620 µM | 1240 µM (≈ 398 µg/mL) | > 600 µM | > 200 µM | > 200 µM | 87 µM | > 250 µM | 1.9 µM | 250 µM | > 200 µM | > 200 µM | > 250 µM | > 620 µM | 1240 µM (≈ 398 µg/mL) | > 250 µM | > 200 µM | 150 µM | EC50 (Vero [10]): > 200 µM; NADH content (Adenosylhomocysteinase [12]): 0.3; EC50 (Vero [13]): > 200 µM; T1/2 [16]: 7 min; K inact (Adenosylhomocysteinase [18]): 0.12 min⁻¹; NAD+ content (Adenosylhomocysteinase [21]): 0.7; EC50 (Vero [22]): > 200 µM; Ki (Adenosylhomocysteinase [27]): 16 µM; EC50 (HEL [29]): > 200 µM
NC(=O)c1ncn([C@@H]2O[C@H](CO)[C@@H](O)[C@H]2O)n1 [RIBAVIRIN] | 1000 µM | 40 µM | > 1600 µM | 196 µM | > 1600 µM | > 320 µM | – | – | – | 40 µM | 65 µM | 320 µM | – | – | 320 µM | 40 µM | > 1600 µM | 1.5 µM | – | 0.005 µM | –
Nc1nc2c(ncn2COCCO)c(=O)[nH]1 [ACYCLOVIR] | – | – | – | – | – | – | 63 µM | > 150 µM | 41 µM | – | – | – | 4.09 µM | – | – | – | – | – | 4.53 µM | – | –
Nc1nc2c(ncn2COC(CO)CO)c(=O)[nH]1 [GANCICLOVIR] | > 100 µM | – | – | – | – | – | – | > 150 µM | – | – | > 100 µM | 0.0012 µM | – | 11.8 µM | 0.0012 µM | – | > 1600 µM | – | – | – | EC50 (HEL [29]): 7.8 µM
CC#CSC[C@H]1OC(n2cnc3c(N)ncnc32)[C@H](O)[C@@H]1O (stereo partly drawn) | > 1240 µM | > 120 µM | > 1240 µM | > 120 µM | > 1240 µM | > 120 µM | 200 µM | > 200 µM | 200 µM | > 250 µM | 49 µM | 250 µM | > 200 µM | > 200 µM | 620 µM | > 120 µM | 1240 µM (≈ 398 µg/mL) | > 250 µM | > 200 µM | > 250 µM | EC50 (Vero [10]): > 40 µM; NADH content (Adenosylhomocysteinase [12]): 0.32; EC50 (Vero [13]): > 200 µM; T1/2 [16]: 7 min; K inact (Adenosylhomocysteinase [18]): 0.062 min⁻¹; NAD+ content (Adenosylhomocysteinase [21]): 0.68; EC50 (Vero [22]): > 200 µM; Ki (Adenosylhomocysteinase [27]): 16 µM; EC50 (HEL [29]): > 200 µM
C#CCSC[C@H]1OC(n2cnc3c(N)ncnc32)[C@H](O)[C@@H]1O (stereo partly drawn) | > 250 µM | > 120 µM | > 250 µM | > 120 µM | 1240 µM (≈ 398 µg/mL) | > 120 µM | 126 µM | > 200 µM | 154 µM | > 250 µM | > 250 µM | > 250 µM | > 200 µM | > 200 µM | > 250 µM | > 120 µM | 1240 µM (≈ 398 µg/mL) | > 250 µM | > 200 µM | > 250 µM | EC50 (Vero [10]): > 40 µM; NADH content (Adenosylhomocysteinase [12]): 1; EC50 (Vero [13]): > 200 µM; T1/2 [16]: 19 min; EC50 (HEL [33]): > 200 µM; K inact (Adenosylhomocysteinase [18]): 0.0074 min⁻¹; NAD+ content (Adenosylhomocysteinase [21]): 0; EC50 (Vero [22]): > 200 µM; Ki (Adenosylhomocysteinase [27]): 45 µM
